Experiment [1] deals with T1, Muscarinic acetylcholine receptor M1 (Homo sapiens, UniProt P11229).
T1 sequence (P11229 whole entry): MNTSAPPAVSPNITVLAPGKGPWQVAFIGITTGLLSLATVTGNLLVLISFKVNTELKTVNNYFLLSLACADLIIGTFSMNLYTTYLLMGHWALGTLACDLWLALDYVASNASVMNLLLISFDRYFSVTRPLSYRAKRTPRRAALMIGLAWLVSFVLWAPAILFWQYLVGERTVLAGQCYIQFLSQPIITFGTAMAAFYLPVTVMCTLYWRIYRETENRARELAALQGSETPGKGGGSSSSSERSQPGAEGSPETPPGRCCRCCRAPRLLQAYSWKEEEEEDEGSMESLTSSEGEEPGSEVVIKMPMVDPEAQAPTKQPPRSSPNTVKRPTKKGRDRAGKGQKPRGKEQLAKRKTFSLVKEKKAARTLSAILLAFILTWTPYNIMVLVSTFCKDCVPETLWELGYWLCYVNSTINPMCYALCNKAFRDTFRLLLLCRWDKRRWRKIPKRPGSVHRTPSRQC
The experiment in a line: Displacement of [3H]NMS from human muscarinic acetylcholine receptor M1 expressed in CHOK9 cells after 3 hrs by liquid scintillation counting assay. The experiment is classed as cell-based. (In general: In a radioligand displacement assay an active substance lowers the binding of a labelled ligand.)

Experiment [2] concerns the target Muscarinic acetylcholine receptor M3 (Homo sapiens, UniProt P20309). The experiment can be described thus: Displacement of [3H]NMS from human muscarinic acetylcholine receptor M3 expressed in CHOK9 cells after 3 hrs by liquid scintillation counting assay. The experiment is classed as cell-based.
Experiment [3] deals with T2, Muscarinic acetylcholine receptor M4 (Homo sapiens, UniProt P08173).
T2 sequence (P08173 whole entry): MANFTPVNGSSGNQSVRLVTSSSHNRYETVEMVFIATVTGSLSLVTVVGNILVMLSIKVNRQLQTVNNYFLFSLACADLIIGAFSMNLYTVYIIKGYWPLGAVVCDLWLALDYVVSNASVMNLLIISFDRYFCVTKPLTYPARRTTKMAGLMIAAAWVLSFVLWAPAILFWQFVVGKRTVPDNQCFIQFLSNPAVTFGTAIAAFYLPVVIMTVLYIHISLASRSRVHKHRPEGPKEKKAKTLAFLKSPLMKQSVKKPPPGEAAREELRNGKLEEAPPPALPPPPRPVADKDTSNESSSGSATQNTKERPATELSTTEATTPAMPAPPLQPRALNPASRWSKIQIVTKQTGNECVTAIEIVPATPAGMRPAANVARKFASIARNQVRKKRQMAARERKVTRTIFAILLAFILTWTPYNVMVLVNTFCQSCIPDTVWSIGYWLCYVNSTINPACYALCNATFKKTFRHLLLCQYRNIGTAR
The experiment in a line: Displacement of [3H]NMS from human muscarinic acetylcholine receptor M4 expressed in CHOK9 cells after 3 hrs by liquid scintillation counting assay. The experiment is classed as cell-based.

Experiment [4] deals with T3, Muscarinic acetylcholine receptor M2 (Homo sapiens) (UniProt P08172).
T3 sequence (whole entry): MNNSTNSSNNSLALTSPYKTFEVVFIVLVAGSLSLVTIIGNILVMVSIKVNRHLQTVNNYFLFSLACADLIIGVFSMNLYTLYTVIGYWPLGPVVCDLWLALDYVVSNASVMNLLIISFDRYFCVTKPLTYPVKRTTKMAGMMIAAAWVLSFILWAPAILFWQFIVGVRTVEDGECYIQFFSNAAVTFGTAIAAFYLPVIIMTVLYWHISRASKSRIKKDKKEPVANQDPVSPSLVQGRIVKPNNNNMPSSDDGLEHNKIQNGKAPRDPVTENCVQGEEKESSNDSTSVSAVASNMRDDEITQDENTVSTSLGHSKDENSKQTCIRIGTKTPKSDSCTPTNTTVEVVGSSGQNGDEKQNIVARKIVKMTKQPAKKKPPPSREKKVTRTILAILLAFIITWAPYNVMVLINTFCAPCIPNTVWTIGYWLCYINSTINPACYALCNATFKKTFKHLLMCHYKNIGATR
The experiment in a line: (§1) Competitive antagonist activity at human muscarinic acetylcholine receptor M2 expressed in HEK293 cells coexpressing HA tagged Galpha-protein qi5 assessed as inhibition of 0.1 uM carbachol-induced IP1 accumulation preincubated for 30 mins followed by carbachol addition measured after 1 hr by HTRF assay. Format: functional, cell-based. Put shortly:
(§2)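 HEK-293 transiently cotransfected with human M2R and Gαqi5-HA. Cells preincubated 30 min with antagonist, then carbachol added (final 0.1, 0.3, 1 or 10 μM), 1 h at 37 °C. IP1 detected by HTRF (620/670 nm emission, 330 nm excitation). At least four independent experiments, each in duplicate.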

Experiment [5] concerns the target T4, Muscarinic acetylcholine receptor M2 (Homo sapiens, UniProt P08172).
T4 sequence (P08172 whole entry): T3 sequence (whole entry)
The description is as §1. The experiment is classed as functional, cell-based. Summed up: as §2

The target in experiment [6] is T3, Muscarinic acetylcholine receptor M2 (Homo sapiens). The experiment can be described thus: (§3) Competitive antagonist activity at human muscarinic acetylcholine receptor M2 expressed in HEK293 cells coexpressing HA tagged Galpha-protein qi5 assessed as inhibition of 1 uM carbachol-induced IP1 accumulation preincubated for 30 mins followed by carbachol addition measured after 1 hr by HTRF assay. The experiment is classed as functional, cell-based. Summed up: as §2

In experiment [7] the target is T4, Muscarinic acetylcholine receptor M2. Described as §3. The experiment is classed as functional, cell-based. Summed up: as §2
Experiment [8] addresses T3, Muscarinic acetylcholine receptor M2 (Homo sapiens). The experiment in a line: Binding affinity to human muscarinic acetylcholine receptor M2 expressed in live adherent CHOK9 cells after 2 hrs by liquid scintillation counting assay. Format: cell-based. The following applies: tested as the 3H-labelled form. Summed up:
(§4)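 Live adherent CHO-hM2 cells in L15 medium with 1% BSA, 23 ± 1 °C, 2 h incubation. Competition at 2 nM radioligand; additional 4, 8, 15 and 30 nM in W84 experiments. […] Saturation data fitted one-site; competition by four-parameter logistic fits; at least three experiments in triplicate.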

The target is the same in experiment [9]. The experiment in a line: Binding affinity to human muscarinic acetylcholine receptor M2 expressed in CHOK9 cell suspension after 2 hrs by liquid scintillation counting assay. The settings on record: tested as the 3H-labelled form.
The target is the same in experiment [10]. The experiment can be described thus: Binding affinity to human muscarinic acetylcholine receptor M2 expressed in CHOK9 cell homogenate after 2 hrs by liquid scintillation counting assay. The following applies: tested as the 3H-labelled form. Summed up: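 CHO-hM2 cell homogenates (25–30 μg protein/well) in L15 medium with 1% BSA, 23 ± 1 °C, 2 h with tritiated dimeric radioligand. Competition used 0.5 nM radioligand; additional 0.4, 1, 2 and 4 nM in W84 experiments. […] Four-parameter logistic fits; at least three experiments in triplicate.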

The target of experiment [11] is T4, Muscarinic acetylcholine receptor M2. The experiment can be described thus: Displacement of [3H]UR-AP060 from human muscarinic acetylcholine receptor M2 expressed in CHOK9 cell homogenate after 3 hrs by liquid scintillation counting assay.
In experiment [12] the target is T3, Muscarinic acetylcholine receptor M2 (Homo sapiens). The experiment in a line: Binding affinity to human muscarinic acetylcholine receptor M2 expressed in CHOK9 cells assessed as dissociation half life after 105 mins by liquid scintillation counting assay. Format: cell-based. The following applies: tested as the 3H-labelled form.
For experiment [13] the target is unchanged. The experiment in a line: Binding affinity to human muscarinic acetylcholine receptor M2 expressed in live adherent CHOK9 cells at Kd in presence of 500-fold excess atropine after 2 hrs by liquid scintillation counting assay relative to control. The experiment is classed as cell-based. The settings on record: tested as the 3H-labelled form. Put shortly:
as §4

Each structure is given as a SMILES string. pIC50, pKi: −log10 of the molar value.

The text below walks through data of ChEMBL document CHEMBL4049434, “Radiolabeled Dibenzodiazepinone-Type Antagonists Give Evidence of Dualsteric Binding at the M2 Muscarinic Acetylcholine Receptor” (J Med Chem, 2017).

Sequence of Muscarinic acetylcholine receptor M3 (P20309 whole entry): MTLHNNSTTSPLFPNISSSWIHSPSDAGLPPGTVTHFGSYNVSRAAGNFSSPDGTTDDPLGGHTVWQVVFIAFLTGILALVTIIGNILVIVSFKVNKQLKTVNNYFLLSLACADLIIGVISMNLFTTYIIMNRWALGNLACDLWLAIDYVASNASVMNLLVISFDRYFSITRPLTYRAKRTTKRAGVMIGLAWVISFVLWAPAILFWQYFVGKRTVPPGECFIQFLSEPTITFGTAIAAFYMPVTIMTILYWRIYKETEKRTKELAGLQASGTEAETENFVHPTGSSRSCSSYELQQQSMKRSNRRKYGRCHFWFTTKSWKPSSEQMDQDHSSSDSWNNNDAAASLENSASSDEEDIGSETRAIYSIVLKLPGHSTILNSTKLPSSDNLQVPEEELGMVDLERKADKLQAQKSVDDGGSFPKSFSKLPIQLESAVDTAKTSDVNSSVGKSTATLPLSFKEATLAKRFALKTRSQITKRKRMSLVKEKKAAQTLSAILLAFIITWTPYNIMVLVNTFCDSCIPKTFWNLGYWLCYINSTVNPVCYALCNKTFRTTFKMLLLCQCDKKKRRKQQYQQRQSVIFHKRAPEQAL

In the case of `CCC(=O)NCc1cc(C(=O)NCCNC(=O)CCc2cn(CCCCC3CCN(CC(=O)N4c5ccccc5NC(=O)c5ccccc54)CC3)cn2)cc(C(=O)NCCNC(=O)CCc2cn(CCCCC3CCN(CC(=O)N4c5ccccc5NC(=O)c5ccccc54)CC3)cn2)c1.O=C(O)C(F)(F)F.O=C(O)C(F)(F)F.O=C(O)C(F)(F)F.O=C(O)C(F)(F)F`, the pKi in experiment [1] was 8.82; in experiment [2], 7.81; in [3], 9.33; in [11] it was 8.98. For the same molecule, the inhibition entry in experiment [4] and in experiment [6] was “Dose-dependent effect” throughout. The values for the negative logarithm of the IC50 (pIC50) in experiment [5] and in experiment [7] were 7.78 and 6.76, respectively. The Bmax (disintegrations/minute) in experiment [8] is 1200; in experiment [9], 1800; in experiment [10] it was 620. Besides, the T1/2 in [12] turned out to be 1.1 h. For the same molecule, the Activity in experiment [13] was more than 60%.

A word on the pKi: it is the negative decadic logarithm of the Ki, by convention in mol/L. As a reminder, the pIC50 is −log10 of the IC50, conventionally taken in molar units.
